Bioassay records deposited in PubChem by The Scripps Research Institute Molecular Screening Center.
GSTO1 counter: GSTO1 inhibition, counter-screen for RBBP9 inhibitors; P78417; recombinant GSTO1, activity-based probe fluorescence polarization; inhibition, % at 5.96 µM; actives 1.1% (n = 300,000); AID 1974;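 active = inhibition above the campaign mean inhibition plus 3 SD, cut at about 35% in these data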
Target sequence (P78417 whole entry, looked up): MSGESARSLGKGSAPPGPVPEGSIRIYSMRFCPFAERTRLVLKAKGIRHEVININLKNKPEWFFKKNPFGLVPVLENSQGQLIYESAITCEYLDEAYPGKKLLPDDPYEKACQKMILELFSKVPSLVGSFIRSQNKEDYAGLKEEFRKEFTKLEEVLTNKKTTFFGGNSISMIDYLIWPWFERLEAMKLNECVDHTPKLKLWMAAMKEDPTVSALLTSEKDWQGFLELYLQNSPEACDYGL
PME-1 inh: blocks human protein phosphatase methylesterase 1; actives 0.53% (n = 320,000); inhibition, % at 5.9 µM; recombinant PME-1, FP-Rh probe fluorescence polarization;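 active = inhibition above the campaign mean of all compounds plus 3 SD, cut at about 26% in these data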;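 note: competitive labeling of PME-1 active site by serine hydrolase directed probe; inhibitors block probe labeling so polarization falls and inhibition rises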
PAD4 FP inh: PAD4 (human) enzyme inhibition; actives 0.41% (n = 330,000); recombinant PAD4, RCA probe fluorescence polarization; AID 485272; inhibition, % at 6.36 µM;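 active = percent inhibition above a cutoff equal to the mean of all tested compounds plus 3 SD, cut at about 15% in these data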
PRMT1 FP inh: blocks human protein arginine methyltransferase 1. Q99873. recombinant PRMT1, activity-based probe fluorescence polarization. inhibition, % at 2.79 µM. actives 1.3% (n = 370,000). AID 652257;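 active = inhibition above about 21% made by adding two undisclosed values, limit read from the data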
RBBP9 inhibitor: blocks human serine hydrolase RBBP9. inhibition, % at 7.94 µM. AID 1515. recombinant RBBP9, FP-Rh probe fluorescence polarization. actives 0.2% (n = 220,000);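 active = inhibition above the campaign mean of all tested compounds plus 3 SD, cut at about 14% in these data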
Target sequence (O75884 whole entry, looked up): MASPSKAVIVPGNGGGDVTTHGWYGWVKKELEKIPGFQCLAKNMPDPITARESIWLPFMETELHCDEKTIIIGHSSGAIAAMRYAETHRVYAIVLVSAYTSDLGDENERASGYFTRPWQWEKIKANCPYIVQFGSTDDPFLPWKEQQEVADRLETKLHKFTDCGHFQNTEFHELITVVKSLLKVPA
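system = RBBP9 protein | input = RBBP9 at 2.5 µM in dispensed solution, before mixing | measured by = fluorescence polarization (mP), excitation 525 nm, emission 598 nm | incubation = enzyme-compound preincubation 30 min, then probe labeling 45 min, 25 °C | buffer or medium = Tris-NaCl-Pluronic buffer, pH 8.0 | compound = single dose 7.94 µM | also added = FP-Rh probe, 375 nM dispensing solution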
Fam108B inh: counter-screen for RBBP9 inhibitors: inhibitors of mouse Fam108B; recombinant Fam108B, FP-Rh probe fluorescence polarization; inhibition, % at 9.51 µM; actives 0.33% (n = 300,000); AID 1947;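 active = inhibition above the screen mean inhibition plus 3 SD, computed separately per campaign, cut at about 18% in these data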;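 note: inhibitors lower polarization as less probe binds the enzyme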
PRMT1 confirm: PRMT1 (human) inhibition, FP confirmation; shares compounds with PRMT1 FP inh; recombinant His-PRMT1, activity-based probe fluorescence polarization; inhibition, % at 2.79 µM; actives 42% (n = 3,300);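 active = mean inhibition across replicates above the hit cutoff derived for the earlier primary screen, cut at about 22% in these data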
Of the large screens only hits and unclear results are named; the others gave an inactive call (follow-up assays come after a bar, where shown). Rows were chosen to be rich in hits. Some 2.3% of all compounds tested hit in one or more screens of this group.

Cc1cccc(CNCCc2ccccc2)n1	none
Cc1cc(S(=O)(=O)NCc2ccccc2)ccc1OCC(=O)N1CCN(C)CC1	none
c1ccc(Cc2cnc(N3CCNCC3)nc2)cc1	PRMT1 FP inh 45.0 (no result: GSTO1 counter, PME-1 inh, PAD4 FP inh, RBBP9 inhibitor, Fam108B inh) | PRMT1 confirm inactive
O=C(O)Cn1cc(/C=C2\C(=O)NC(=O)N(Cc3ccco3)C2=O)c2ccccc21	PRMT1 FP inh 27.5 | PRMT1 confirm inactive
CN1C(=O)NC(=O)/C(=C/c2ccc(C(=O)O)cc2)C1=O	PRMT1 FP inh 31.3 | PRMT1 confirm inactive
CC1=C(O)C(=O)C=C2C1=CC=C1C2(C)CCC2(C)C3CC(C)(C(=O)O)CCC3(C)CCC12C (configuration not stated)	PRMT1 FP inh 34.7 (no result: GSTO1 counter, PME-1 inh, PAD4 FP inh, RBBP9 inhibitor, Fam108B inh) | PRMT1 confirm 49.8
CN1c2ccc([N+](=O)[O-])cc2CC2(C(=O)NC(=O)NC2=O)C1c1ccccc1 (configuration not stated)	none
O=C(/C=C/c1ccccc1)NC(=S)N1C[C@H]2C[C@H](C1)c1cccc(=O)n1C2	none (no result: RBBP9 inhibitor)
O=C(O)CNC1c2ccccc2CSc2ccccc21 (configuration not stated)	PRMT1 FP inh 21 (no result: RBBP9 inhibitor)
Cc1cc2c(C(C)C)c(O)c(O)c(C=O)c2c(O)c1-c1c(C)cc2c(C(C)C)c(O)c(O)c(C=O)c2c1O	PRMT1 FP inh 25 (no result: GSTO1 counter, PME-1 inh, PAD4 FP inh, Fam108B inh)
O=C(COC(=O)Cc1ccccc1)NNC(=O)c1ccc([N+](=O)[O-])cc1	none (no result: GSTO1 counter, RBBP9 inhibitor, Fam108B inh)
CNCC(O)c1ccc(O)cc1 (configuration not stated)	none
COc1cc2c(cc1O)C[C@H]1c3c(cc(O)c(OC)c3-2)CCN1C	none (no result: RBBP9 inhibitor)
O=C1NC(=O)N(Cc2ccco2)C(=O)/C1=C/c1cccn1CCOc1ccccc1Cl	PME-1 inh 51, PRMT1 FP inh 22
COc1cccc2c1C(=O)c1c(O)c3c(c(O)c1C2=O)CC(O)(C(C)=NO)CC3OC1CC(N)C(O)C(C)O1 (configuration not stated)	PRMT1 FP inh 145.5 (no result: GSTO1 counter, PME-1 inh, PAD4 FP inh, RBBP9 inhibitor, Fam108B inh) | PRMT1 confirm 138.8
CC(Cc1ccc(O)cc1)NCC(O)c1ccc(O)c(O)c1 (configuration not stated)	PRMT1 FP inh 25.2 (no result: GSTO1 counter, PME-1 inh, PAD4 FP inh, RBBP9 inhibitor, Fam108B inh) | PRMT1 confirm inactive
O=c1[nH]c(=O)n(Cc2ccccc2)c(O)c1C=NCCN1CCNCC1	none
COc1ccc(CN2CCCC(C(=O)c3ccc(Cl)cc3)C2)c(OC)c1 (configuration not stated)	none (no result: RBBP9 inhibitor)
Cn1cnc([N+](=O)[O-])c1Sc1ccc([N+](=O)[O-])cc1	PRMT1 FP inh 47.5 | PRMT1 confirm inactive
C=C1C(=O)OC2CC3(C)OC3C3OC3C3=CC(OC3=O)C12 (configuration not stated)	PRMT1 FP inh 44.4 (no result: GSTO1 counter, PME-1 inh, PAD4 FP inh, RBBP9 inhibitor, Fam108B inh) | PRMT1 confirm 40.1
CCOC(=O)c1cc(C)sc1/N=C/C1C(=O)NC(=S)NC1=O	PRMT1 FP inh 85.8 | PRMT1 confirm inactive
CCN(CC)c1ccc(/C=C2\C(=O)NC(=O)N(Cc3ccco3)C2=O)cc1	PRMT1 FP inh 22
O=C1NC(=O)C(=CCc2ccccc2)C(=O)N1	none (no result: GSTO1 counter, PME-1 inh, PAD4 FP inh, RBBP9 inhibitor, Fam108B inh)
O=C(OCC(=O)c1ccc([N+](=O)[O-])cc1)/C(=C/c1ccc(Cl)cc1)NC(=O)c1ccccc1	PRMT1 FP inh 46.4 | PRMT1 confirm inactive
NCCc1c[nH]c2ccc(C(N)=O)cc12	none (no result: RBBP9 inhibitor)
O=c1[nH]c(=O)n(CCC2=CCCCC2)c(O)c1/C=N/Nc1ccccc1	PRMT1 FP inh 22
S=P(NCCNP(=S)(N1CC1)N1CC1)(N1CC1)N1CC1	PRMT1 FP inh 58.1 (no result: GSTO1 counter, PME-1 inh, PAD4 FP inh, RBBP9 inhibitor, Fam108B inh) | PRMT1 confirm inactive
NCCCC(=O)OC1N=C(c2ccccc2Cl)c2cc(Br)ccc2NC1=O (configuration not stated)	none
Cc1cc(C)cc(N2C(=O)NC(=O)/C(=C\C=C\c3ccco3)C2=O)c1	none
Cc1ccc(OP(=O)(NC(C)c2ccccc2)Oc2ccc(C)cc2)cc1 (configuration not stated)	none
Nc1ccccc1C(=O)OCC(=O)N1CCc2ccccc21	none (no result: GSTO1 counter, PME-1 inh, PAD4 FP inh, Fam108B inh)
Nc1ccc2ccc3cccc[n+]3c2c1	PRMT1 FP inh 175.4 (no result: RBBP9 inhibitor) | PRMT1 confirm 150.2
O=P(Oc1ccccc1)(Oc1ccccc1)C(O)c1ccccc1 (configuration not stated)	PME-1 inh 46 (no result: RBBP9 inhibitor)
CC1CN1P(=S)(c1ccccc1)N1CC1C (configuration not stated)	PRMT1 FP inh 35.9 (no result: GSTO1 counter, PME-1 inh, PAD4 FP inh, RBBP9 inhibitor, Fam108B inh) | PRMT1 confirm inactive
O=[N+]([O-])c1cc(F)c(N2CCCCC2)cc1Br	none
Cc1ccc(C(O)P(=O)(Oc2ccccc2)Oc2ccccc2)cc1 (configuration not stated)	PME-1 inh 38 (no result: RBBP9 inhibitor)
O=C(O)c1ccccc1-c1ccc(C=C2C(=O)N(c3ccccc3)C(=S)N(c3ccccc3)C2=O)o1	PRMT1 FP inh 39.0 (no result: RBBP9 inhibitor) | PRMT1 confirm 59.1
